For assay [1], the target named is T1, Estrogen receptor (Rattus norvegicus) (UniProt P06211+Q62986). The assay can be described thus: In vivo uterotrophic effect in estradiol stimulated immature rats. The assay is classed as functional, organism-based. The essentials:
(§1)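 Immature female Sprague-Dawley rats got daily subcutaneous injections of compound in 0.1 mL peanut oil for 3 days and were killed on day 4. Read-out was uterine weight (mg).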

Assay [2] deals with T1, Estrogen receptor (Rattus norvegicus). Kind of assay: In vivo anti-uterotrophic effect in 0.2 ug estradiol benzoate stimulated immature rats at 10 ug. The assay is classed as functional, organism-based. The essentials: as §1
Assay [3] relates to MCF7. The assay can be described thus: Inhibition of MCF-7 human mammary tumor cell proliferation 1*10e-7 M. The class given is functional. An outline of the steps: (§2)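 MCF-7 cells were plated at 5000 cells/mL. […] Cell number was read as colour intensity at 540 nm. Values are means of optical density from four separate cultures, […]. Statistics were one-way ANOVA with Newman-Keuls test.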

The subject of assay [4] is MCF7. Kind of assay: Inhibition of 1*10e-8M estradiol induced proliferation of MCF-7 human mammary tumor cells at 1*10e-7 M. The assay is classed as functional. The essentials: as §2
Assay [5] addresses T1, Estrogen receptor (Rattus norvegicus). Kind of assay: In vivo anti-uterotrophic effect in 0.2 ug estradiol benzoate stimulated immature rats at 20 ug. The assay is classed as functional, organism-based. An outline of the steps:
as §1

Assay [6] concerns MCF7. Kind of assay: (§3) Inhibition of 1*10e-8M estradiol induced proliferation of MCF-7 human mammary tumor cells. The class given is functional. The essentials: as §2
Assay [7] deals with Estrogen receptor (Homo sapiens) (UniProt Q92731+P03372). Kind of assay: Inhibition of [3H]estradiol binding to Estrogen receptor of MCF-7 cell lysate […]. The assay is classed as cell-based.
In assay [8] the target is T1, Estrogen receptor (Rattus norvegicus). The assay can be described thus: In vivo anti-uterotrophic effect in 0.2 ug estradiol benzoate stimulated immature rats at 5 ug. The assay is classed as functional, organism-based. The essentials:
as §1

The subject of assay [9] is MCF7. Described as §3. The class given is functional. The essentials:
as §2
The source holds these as a separate data set.

Assay [10] has as its system MCF7. The assay can be described thus: Inhibition of MCF-7 human mammary tumor cell proliferation at 1*10e-8M. The class given is functional. An outline of the steps:
as §2

The subject of assay [11] is MCF7. Kind of assay: Inhibition of MCF-7 human mammary tumor cell proliferation at 1*10e-6 M. The class given is functional. An outline of the steps: as §2
Assay [12] deals with MCF7. Kind of assay: Inhibition of 1*10e-7 M estradiol induced proliferation of MCF-7 human mammary tumor cells at 1*10e-6 M. The class given is functional. The essentials: as §2
For assay [13], the system named is MCF7. The assay can be described thus: Inhibition of MCF-7 human mammary tumor cell proliferation. The assay is classed as functional. An outline of the steps:
as §2

Assay [14] has as its target T1, Estrogen receptor (Rattus norvegicus). The assay can be described thus: In vivo anti-uterotrophic effect in 0.2 ug estradiol benzoate stimulated immature rats at 50 ug. The class given is functional, organism-based. The essentials: as §1
For assay [15] the target is unchanged. The assay can be described thus: In vivo anti-uterotrophic effect in 0.2 ug estradiol benzoate stimulated immature rats at 25 ug. The assay is classed as functional, organism-based. An outline of the steps: as §1
Assay [16] shares this target. Kind of assay: In vivo anti-uterotrophic effect in 0.2 ug estradiol benzoate stimulated immature rats at 12.5 ug. The assay is classed as functional, organism-based. The essentials: as §1
Assay [17] deals with MCF7. The assay can be described thus: Inhibition of MCF-7 human mammary tumor cell proliferation at 1*10e-7 M. The class given is functional. An outline of the steps: as §2
In assay [18] the test system is MCF7. The assay can be described thus: Inhibition of 1*10e-7 M estradiol induced proliferation of MCF-7 human mammary tumor cells at 1*10e-8M. The class given is functional. The essentials: as §2
The test system of assay [19] is MCF7. The assay can be described thus: Inhibition of 1*10e-7 M estradiol induced proliferation of MCF-7 human mammary tumor cells at 1*10e-7 M. The class given is functional. An outline of the steps:
as §2

Structures are written as SMILES.

Consider `C[C@]12CC[C@@H]3c4ccc(OC(=O)c5ccccc5)cc4CC[C@H]3[C@@H]1CC[C@@H]2O`, for which the Uterine weight in [1] is 108.
Take `CN(C)CCOc1ccc(C2=C(c3ccccc3)CCCc3cc(O)ccc32)cc1`: the Uterine weight in assay [2] is 72; in assay [5], 71; in assay [8], 75. For the same compound, the Optical density in assay [3] turned out to be 0.066; in assay [4], 0.147; in assay [6], 0.727; in assay [9] it was 0.52; in assay [10] it was 0.126; in assay [11], 0.083. For the same compound, the Optical density in [12] was found to be 0.068; in [13], 0.417. In assay [7], this compound gave a relative binding affinity (RBA) of 1.5.
Take `CN(C)CCOc1ccc(C2=C(c3ccccc3)CCCc3ccccc32)cc1`: the Uterine weight in [14] was 77; in [15] it was 75; in assay [16] it was 92.
On to `CN(C)CCOc1ccc2c(c1)CCCC(c1ccccc1)=C2c1ccc(O)cc1`, for which the Optical density in assay [17] stood at 0.328; in [6], 0.707; in assay [10], 0.44; in assay [11] it was 0.162; in [18] it was 0.659; in assay [12] it was 0.363. The results for the Optical density in [19] and in assay [13] were 0.566 and 0.337, respectively.

Values taken from ChEMBL document CHEMBL1124143, “Nonisomerizable analogues of (Z)- and (E)-4-hydroxytamoxifen. Synthesis and endocrinological properties of substituted diphenylbenzocycloheptenes” (1988).
